Sampled rows, rich in hits. Any-hit rate of the full collection: about 1.8%.
APJ agonist: agonists of human apelin receptor APJ, primary screen, CHO-K1 cells, PathHunter beta-arrestin, luminescence. 0.11% of 330,000 active. 0% DMSO wells, 100% apelin. activation, % at 20 µM. AID 2520, 2010;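 active means activation more than six SD over the plate average, tested at 20 µM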;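 further: 0% = DMSO alone and 100% = apelin-13 at 10 nM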
Target sequence (P35414 whole entry, looked up): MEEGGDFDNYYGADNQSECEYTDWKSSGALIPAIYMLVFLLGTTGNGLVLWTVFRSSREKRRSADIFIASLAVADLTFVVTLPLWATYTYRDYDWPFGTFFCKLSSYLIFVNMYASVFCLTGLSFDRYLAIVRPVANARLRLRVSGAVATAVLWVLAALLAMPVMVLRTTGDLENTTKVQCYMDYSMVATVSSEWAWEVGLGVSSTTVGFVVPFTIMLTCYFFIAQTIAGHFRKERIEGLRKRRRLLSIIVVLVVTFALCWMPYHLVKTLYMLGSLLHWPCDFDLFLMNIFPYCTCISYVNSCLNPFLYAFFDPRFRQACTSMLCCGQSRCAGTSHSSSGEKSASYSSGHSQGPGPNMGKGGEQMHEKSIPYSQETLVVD
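Test system: CHO-K1 APJ beta-arrestin complementation cell line. Amount: cell density 1000 per well. Controls: DMSO negative, 10 nM Apelin-13 positive. Signal: luminescent beta-gal fragment complementation, chemiluminescent substrate. Read-out basis: agonist-driven arrestin binding to APJ. Timing: compound stimulation 90 min at 25 °C, detection 60 min.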
CCR6 antag: CCR6 receptor antagonists, primary screen, cell-based, CHO-K1, luminescence, beta-arrestin, uHTS | C-C chemokine receptor type 6 (Homo sapiens), P51684 | CHO-K1 CCR6 PathHunter beta-arrestin, CCL20-stimulated | inhibition, % at 20 µM | 0.49% of 340,000 active;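 active means compounds whose inhibition of the agonist-driven luminescence signal at 20 µM reaches about 50%, limit read from the data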;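 further: cells stimulated with CCL20 at 14 nM final; plate controls were DMSO with CCL20 for no effect and DMSO without agonist for full effect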
CXCR6 inh: CXCR6 receptor inhibitors, primary screen, cell-based, beta-arrestin, luminescence, CHO-K1 PathHunter, 1536-well. 0.36% of 360,000 active. inhibition, % at 20 µM. C-X-C chemokine receptor type 6 (Homo sapiens), O00574. AID 602244, 2012; in the data active means inhibition above about 34%, passing the limit was not always enough;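 further: antagonist mode with CXCL16 agonist at 10 nM final; 0% = 10 nM CXCL16 with DMSO and 100% = unstimulated wells without agonist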
Target sequence (O00574 whole entry, looked up): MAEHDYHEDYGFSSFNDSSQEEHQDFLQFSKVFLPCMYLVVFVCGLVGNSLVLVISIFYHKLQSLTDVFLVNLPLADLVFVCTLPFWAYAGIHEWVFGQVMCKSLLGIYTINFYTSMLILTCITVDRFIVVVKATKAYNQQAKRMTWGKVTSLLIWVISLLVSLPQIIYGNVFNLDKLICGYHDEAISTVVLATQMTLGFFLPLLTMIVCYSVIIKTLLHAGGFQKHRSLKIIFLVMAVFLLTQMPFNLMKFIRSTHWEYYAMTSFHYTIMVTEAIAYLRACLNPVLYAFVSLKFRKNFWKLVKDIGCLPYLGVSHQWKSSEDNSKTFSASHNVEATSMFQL
APJ antagonist: antagonists of human apelin receptor APJ, primary screen, CHO-K1 cells, beta-arrestin complementation, luminescence | P35414 | inhibition, % at 20 µM | 0.32% of 330,000 active;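 active means inhibition above about 40% at 20 µM, limit read from the data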;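 further: cells challenged with 10 nM apelin-13 agonist together with compound; plate controls were apelin-13 plus DMSO wells for no effect and DMSO wells lacking apelin-13 for full effect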
B2AR ag: beta2AR agonists driving receptor internalization, primary screen, cell-based, FAP fluorogen, flow cytometry; Beta-2 adrenergic receptor (Homo sapiens), P07550; Am2.2-beta2AR cells; response, % (concentration not given with the values); 0.43% of 340,000 active;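 active means response above a set limit, near 3 SD of response in nonfluorescent compounds, cut at about 42% in these data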
EBI2 antag: EBI2 receptor antagonists, beta-arrestin recruitment, primary screen, cell-based, luminescence, 7a,25-OHC stimulation, uHTS; inhibition, % at 5 µM; AID 651636, 2012; G-protein coupled receptor 183 (Homo sapiens), P32249; 0.81% of 360,000 active; 7a,25-OHC stimulated; in the data active means inhibition above about 38%;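 further: enzyme fragment complementation signal reports receptor beta-arrestin coupling in cells; 0% = agonist plus DMSO wells and 100% = wells without agonist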
EBI2 conf: EBI2 antagonist hit retest, beta-arrestin, confirmation, cell-based, single concentration, luminescence, 7a,25-OHC stimulation. shares compounds with EBI2 antag. 7a,25-OHC antagonism. inhibition, % at 5 µM. 29% of 2,400 active;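 active means inhibition of at least 50%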
EBI2 ag: EBI2 agonist activity of antagonist hits, confirmation, counter-screen for EBI2 antagonist project, cell-based, single concentration, agonist mode, luminescence; 2,400 tested, under 10 active; shares compounds with EBI2 antag; activation, % at 5 µM; EBI2-expressing cells, 60 min; 0% vehicle, 100% 7α,25-dihydroxycholesterol control; AID 652000, 2013;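 active means activation of at least 50%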
bGal counter: E. coli beta-galactosidase enzyme inhibition, confirmation, counter-screen for EBI2 antagonist project, biochemical, luminescence, single concentration | shares compounds with EBI2 antag | purified beta-galactosidase, luminescent Galacton Star, 15 min | inhibition, % at 5 µM | 1% of 2,400 active;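 active means replicate-average signal at least 3 plate SD below neutral wells, shown as high inhibition, flagging enzyme-inhibiting false positives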;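 further: 0% = DMSO wells with enzyme and 100% = wells lacking enzyme; higher means stronger loss of beta-gal luminescence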
* hit, by the source's call; / = not tested or not shown.

SMILES | APJ agonist | CCR6 antag | CXCR6 inh | APJ antagonist | B2AR ag | EBI2 antag | EBI2 conf | EBI2 ag | bGal counter
O=C(c1nc2ccc(Cl)cn2c1CNCC[C@@H]1C[C@@H]2C=C[C@H]1C2)N1CCCCCCC1 | -4 | 4 | -6 | 9 | -1 | 61* | 42 | 0 | 2
O=C(COC(=O)CC1SC(N2CCCC2)=NC1=O)Nc1c(F)c(F)c(F)c(F)c1F (configuration not stated) | -5 | 10 | -4 | 11 | 2 | -2 | / | / | /
COc1cccc(CNc2nc3cc(-c4cccc(C(=O)NCCO)c4)sc3c(=O)n2C)c1 | / | / | 10 | / | / | 0 | / | / | /
COc1ccc(-c2cc(-c3ccccc3)c(C#N)c(S(C)(=O)=O)n2)cc1 | 4 | -4 | 3 | -6 | 10 | 66* | 72* | 5 | 8
Cc1cccc(NC(=O)C2CCN(C(=O)c3ccc(Cl)cc3)CC2)n1 | -3 | 15 | 16 | 17 | -4 | 46* | 29 | -1 | 6
Cc1cc(SCC(=O)N/N=C/c2cccnc2)nc2c(C)cccc12 | -3 | 0 | -12 | 11 | -29 | 65* | 23 | 1 | 7
O=C(Nc1ccccc1C(=O)O)c1cccc(F)c1 | -1 | -10 | 0 | 14 | -3 | -2 | / | / | /
COC(CNC(=O)c1cccnc1)OC | -1 | 18 | 3 | -6 | 4 | -12 | / | / | /
COc1ccc(Nc2oc(COc3ccc(OC)cc3)nc2C#N)cc1 | 0 | 14 | -6 | -15 | -5 | 52* | 20 | -1 | 9
Cn1nnc2c[n+](CC(=O)c3ccc4ccccc4c3)cc(Br)c21 | 2 | -3 | 3 | -5 | 3 | 66* | 67* | 2 | 6
O=C(NCc1ccc2c(c1)OCO2)C1CCN(C(=O)Nc2ccc(Cl)cc2)CC1 | -5 | 9 | -3 | 7 | -5 | 46* | 6 | -1 | -12
CC(=O)c1cccc(S(=O)(=O)N2CCC(C(=O)Nc3cccc(C(=O)NC4CC4)c3)CC2)c1 | -1 | 10 | 6 | 2 | 4 | 6 | / | / | /
O=C(N/N=C/c1ccc(Cl)cc1Cl)c1cccc(F)c1 | -1 | 8 | 1 | 4 | 4 | 45* | 41 | 2 | 3
O=C(Nc1cccc(F)c1)C1CCN(C(=O)c2ccc(Br)cc2)CC1 | -3 | 17 | 2 | -2 | 4 | 45* | 21 | -2 | -8
O=C(c1cc2cc(F)ccc2[nH]1)N1CCN(Cc2ccc3c(c2)OCO3)CC1 | 2 | 24 | -10 | -64 | 12 | 93* | 79* | 2 | 1
O=C1CC(c2ccc(F)cc2)CC2=C1C=Nc1ccccc1N2 (configuration not stated) | -5 | 2 | -7 | 29 | -8 | 81* | 43 | 1 | 7
COc1ccc(/C=C/C(=O)NNC(=O)c2ccncc2)c(OC)c1 | 1 | 6 | 0 | 6 | 12 | -2 | / | / | /
Cc1ccc(C(=O)O/N=C/c2c(N3CCOCC3)n(C)c3ccccc23)cc1 | 6 | -40 | -10 | -65 | -14 | -11 | / | / | /
O=C(/C=C/c1ccco1)N1CCN(C/C=C/c2ccccc2)CC1 | 0 | 11 | 12 | -18 | -1 | 63* | 32 | 1 | 2
Cc1ccc(/C=C/C(=O)N2CCN(S(=O)(=O)/C=C/c3ccccc3)CC2)o1 | -3 | 7 | 5 | -22 | -1 | 67* | 38 | 1 | 5
Cc1cccc(NC(=O)CC2C(=O)NCCN2C(=O)Nc2ccc(Cl)cc2)c1 (configuration not stated) | 10 | -55 | -6 | -2 | 2 | -1 | / | / | /
Cc1ccc(OCC(=O)N2CCN(C(=O)c3cccs3)CC2)cc1 | -2 | -2 | -2 | -4 | 4 | 60* | 41 | 1 | -3
CC[C@@H](C)[C@H](CN[C@H](CNC)[C@@H](C)O)NCCc1ccc(OC)cc1 | -6 | 1 | -4 | -18 | 0 | -3 | / | / | /
O=C(COc1ccc(Cl)cc1)N1CCN(C(=O)c2ccccc2F)CC1 | -3 | 7 | 6 | -6 | 6 | 82* | 50 | 2 | 6
COc1cc2c(cc1NC(=O)c1ccc(C)c([N+](=O)[O-])c1)oc1ccccc12 | 1 | -1 | -1 | 13 | 7 | 0 | / | / | /
SMILES | APJ agonist | CCR6 antag | CXCR6 inh | APJ antagonist | B2AR ag | EBI2 antag | EBI2 conf | EBI2 ag | bGal counter
O=C(Nc1ccccc1Cc1ccccc1)c1oc2ccccc2c1COc1ccccc1 | -1 | 11 | -4 | 8 | 1 | 16 | / | / | /
Cc1ccc(N=c2ssnc2Cl)cc1 | 1 | 17 | 5 | 9 | 0 | 17 | / | / | /
COc1ccc(N/C=C(\C#N)c2ccc(OCCCF)cc2)cc1 | -8 | 10 | 9 | -1 | 0 | 72* | 37 | -1 | -12
Cc1[nH]c(=O)n(C(C)C)c(=O)c1Br | / | 6 | 2 | / | -2 | 3 | / | / | /
O=C(NCc1ccc(Cl)cc1)c1cccc(S(=O)(=O)N2CCCC2)c1 | -4 | 16 | -3 | 1 | 9 | -6 | / | / | /
COc1ccc(OC)c(S(=O)(=O)N2CCN(CC(O)COc3ccc(C#N)cc3)CC2)c1 (configuration not stated) | 0 | -11 | -10 | 7 | 13 | 45* | 6 | 0 | 11
O=C(Cc1cccc2c(=O)cc(-c3ccccc3)oc12)OCCN1CCOCC1 | / | / | 3 | / | / | 2 | / | / | /
CCOC(=O)c1c(C)[nH]c(C)c1C(=O)COC(=O)c1cccs1 | -4 | 14 | 0 | -1 | -11 | 3 | / | / | /
CCN(CC)S(=O)(=O)c1ccc(Nc2ccc(-c3ccc4c(c3)OCCO4)nn2)cc1 | 4 | -6 | 0 | 1 | 4 | 49* | 26 | -1 | -13
Cc1ccc(NC(=O)N2CCC(c3ccccc3)C2)cc1C (configuration not stated) | 0 | 8 | 6 | -4 | 3 | 73* | 63* | 0 | 0
Cc1ccccc1OCC(=O)NNC(=O)C1CCN(c2ncnc3sc(C)c(C)c23)CC1 | 4 | -9 | -13 | -14 | 15 | 50* | 20 | 1 | 6

High-throughput results: PubChem, several laboratories
